The record followed here is ChEMBL document CHEMBL4371041, “Synthesis and evaluation of thieno[3,2-d]pyrimidine derivatives as novel FMS inhibitors” (Bioorg Med Chem Lett, 2019).

The test system of one series is NFS-60. The series is described as follows: Growth inhibition of mouse NFS60 cells after 72 hrs by CellTiter96 AQueous one solution cell proliferation assay. Type of series: functional. As to conditions: NFS-60, 72 h.
Series [1] is described as follows: Stability in human hepatocytes assessed as parent compound remaining measured after 60 mins. Particulars: read-out: Stability. Type of series: ADME, cell-based, Hepatocyte.
In another series the target is Cytochrome P450 1A2 (Homo sapiens, UniProt P05177). The series is described as follows: Inhibition of CYP1A2 in human liver microsomes by LC-MS/MS analysis. Type of series: ADME. The method, boiled down: (§1)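 Reversible CYP inhibition measured in human liver microsomes; metabolite formation quantified by LC/MS/MS.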
In general terms: Liver microsomes are a subcellular fraction often used to study metabolism.

The next series concerns the target Cytochrome P450 2C9 (Homo sapiens, UniProt P11712). Kind of series: Inhibition of CYP2C9 in human liver microsomes by LC-MS/MS analysis. Type of series: ADME. In a few lines: as §1
A further series addresses Cytochrome P450 2C19 (Homo sapiens, UniProt P33261). The series is described as follows: Inhibition of CYP2C19 in human liver microsomes by LC-MS/MS analysis. Type of series: ADME. In a few lines:
as §1

The target of the next series is Cytochrome P450 2D6 (Homo sapiens, UniProt P10635). The series is described as follows: Inhibition of CYP2D6 in human liver microsomes by LC-MS/MS analysis. In kind it is ADME. In a few lines: as §1
The next series has as its target Cytochrome P450 3A4 (Homo sapiens, UniProt P08684). Kind of series: Inhibition of CYP3A4 in human liver microsomes by LC-MS/MS analysis. Type of series: ADME. In a few lines:
as §1

Series [2] in a line: Half life in CD-1 mouse at 3 mg/kg, iv. In kind it is ADME, organism-based. As to conditions: in vivo.
The nature of series [3]: Cmax in CD-1 mouse at 3 mg/kg, iv. In kind it is ADME, organism-based. More on the design: dose 3 mg/kg, route intravenous. Particulars: in vivo.
The nature of series [4]: AUC (0 to 7 hrs) in CD-1 mouse at 3 mg/kg, iv. Particulars: in vivo. On the set-up: dose 3 mg/kg, time < 7 hr, route intravenous. Type of series: ADME, organism-based.
A short description of series [5]: Volume of distribution in CD-1 mouse at 3 mg/kg, iv. As to conditions: in vivo. In kind it is ADME, organism-based.
Series [6] in a line: Clearance in CD-1 mouse at 3 mg/kg, iv. Particulars: in vivo. Type of series: ADME, organism-based.
A short description of series [7]: Half life in CD-1 mouse at 10 mg/kg, po. As to conditions: in vivo. In kind it is ADME, organism-based.
Series [8] can be described thus: Cmax in CD-1 mouse at 10 mg/kg, po. Type of series: ADME, organism-based. More on the design: dose 10 mg/kg, route oral. Particulars: in vivo.
A short description of series [9]: Tmax in CD-1 mouse at 10 mg/kg, po. Particulars: in vivo. Type of series: ADME, organism-based.
Series [10] can be described thus: AUC (0 to 7 hrs) in CD-1 mouse at 10 mg/kg, po. In kind it is ADME, organism-based. More on the design: time < 7 hr, dose 10 mg/kg, route oral. Particulars: in vivo.
Series [11] can be described thus: Oral bioavailability in CD-1 mouse at 10 mg/kg. As to conditions: in vivo. Type of series: ADME, organism-based.

Chain of Cytochrome P450 2C19 (P33261 whole entry): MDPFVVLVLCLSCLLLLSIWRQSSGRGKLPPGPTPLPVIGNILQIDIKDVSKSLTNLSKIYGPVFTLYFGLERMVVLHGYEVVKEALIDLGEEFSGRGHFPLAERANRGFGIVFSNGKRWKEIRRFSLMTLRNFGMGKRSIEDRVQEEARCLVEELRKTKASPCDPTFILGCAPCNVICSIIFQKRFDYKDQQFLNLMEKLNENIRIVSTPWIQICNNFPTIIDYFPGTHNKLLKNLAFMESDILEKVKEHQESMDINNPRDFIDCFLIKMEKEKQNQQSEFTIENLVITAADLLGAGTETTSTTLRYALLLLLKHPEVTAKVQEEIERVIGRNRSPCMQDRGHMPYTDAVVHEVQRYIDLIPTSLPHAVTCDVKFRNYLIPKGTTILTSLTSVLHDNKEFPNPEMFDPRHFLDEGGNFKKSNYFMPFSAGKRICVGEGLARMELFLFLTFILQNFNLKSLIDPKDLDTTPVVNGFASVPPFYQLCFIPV
Chain of Cytochrome P450 2D6 (P10635 whole entry): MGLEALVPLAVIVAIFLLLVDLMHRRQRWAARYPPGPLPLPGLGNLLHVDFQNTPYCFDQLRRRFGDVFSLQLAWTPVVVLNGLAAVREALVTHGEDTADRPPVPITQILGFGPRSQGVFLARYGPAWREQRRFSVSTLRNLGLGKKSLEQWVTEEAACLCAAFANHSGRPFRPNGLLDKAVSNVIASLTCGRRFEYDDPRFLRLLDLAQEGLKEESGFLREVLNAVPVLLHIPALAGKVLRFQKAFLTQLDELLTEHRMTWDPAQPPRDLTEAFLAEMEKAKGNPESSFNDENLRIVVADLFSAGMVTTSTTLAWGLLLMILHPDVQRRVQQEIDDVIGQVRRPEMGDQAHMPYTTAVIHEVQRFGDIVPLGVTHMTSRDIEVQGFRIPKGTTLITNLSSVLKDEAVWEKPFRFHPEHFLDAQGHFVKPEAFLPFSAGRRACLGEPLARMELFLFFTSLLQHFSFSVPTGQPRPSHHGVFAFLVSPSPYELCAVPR
Chain of Cytochrome P450 1A2 (P05177 whole entry): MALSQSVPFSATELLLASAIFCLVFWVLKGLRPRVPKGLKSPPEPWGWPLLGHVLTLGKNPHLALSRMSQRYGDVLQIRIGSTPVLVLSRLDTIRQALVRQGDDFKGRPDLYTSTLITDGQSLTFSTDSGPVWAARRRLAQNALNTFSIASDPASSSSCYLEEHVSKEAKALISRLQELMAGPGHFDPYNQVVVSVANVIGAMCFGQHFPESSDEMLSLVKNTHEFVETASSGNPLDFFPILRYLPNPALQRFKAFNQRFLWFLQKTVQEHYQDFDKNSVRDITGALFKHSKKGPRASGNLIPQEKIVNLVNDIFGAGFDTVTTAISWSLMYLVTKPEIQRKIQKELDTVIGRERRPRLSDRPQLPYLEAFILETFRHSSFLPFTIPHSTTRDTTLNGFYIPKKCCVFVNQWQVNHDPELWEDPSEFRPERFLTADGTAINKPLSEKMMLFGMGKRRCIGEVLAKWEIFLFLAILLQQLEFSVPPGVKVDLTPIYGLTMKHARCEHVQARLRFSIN
Chain of Cytochrome P450 2C9 (P11712 whole entry): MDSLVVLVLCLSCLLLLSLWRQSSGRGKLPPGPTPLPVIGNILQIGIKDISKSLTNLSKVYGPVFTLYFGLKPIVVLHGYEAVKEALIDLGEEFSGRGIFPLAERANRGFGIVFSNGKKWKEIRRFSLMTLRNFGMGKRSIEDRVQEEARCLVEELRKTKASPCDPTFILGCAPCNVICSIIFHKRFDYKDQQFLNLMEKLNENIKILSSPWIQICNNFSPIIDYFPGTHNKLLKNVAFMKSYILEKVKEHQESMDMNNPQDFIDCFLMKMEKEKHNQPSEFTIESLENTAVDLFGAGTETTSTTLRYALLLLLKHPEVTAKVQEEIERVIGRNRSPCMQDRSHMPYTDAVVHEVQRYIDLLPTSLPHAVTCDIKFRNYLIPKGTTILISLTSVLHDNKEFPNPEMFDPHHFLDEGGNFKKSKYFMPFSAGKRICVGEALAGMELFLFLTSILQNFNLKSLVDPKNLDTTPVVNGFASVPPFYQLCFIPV
Chain of Cytochrome P450 3A4 (P08684 whole entry): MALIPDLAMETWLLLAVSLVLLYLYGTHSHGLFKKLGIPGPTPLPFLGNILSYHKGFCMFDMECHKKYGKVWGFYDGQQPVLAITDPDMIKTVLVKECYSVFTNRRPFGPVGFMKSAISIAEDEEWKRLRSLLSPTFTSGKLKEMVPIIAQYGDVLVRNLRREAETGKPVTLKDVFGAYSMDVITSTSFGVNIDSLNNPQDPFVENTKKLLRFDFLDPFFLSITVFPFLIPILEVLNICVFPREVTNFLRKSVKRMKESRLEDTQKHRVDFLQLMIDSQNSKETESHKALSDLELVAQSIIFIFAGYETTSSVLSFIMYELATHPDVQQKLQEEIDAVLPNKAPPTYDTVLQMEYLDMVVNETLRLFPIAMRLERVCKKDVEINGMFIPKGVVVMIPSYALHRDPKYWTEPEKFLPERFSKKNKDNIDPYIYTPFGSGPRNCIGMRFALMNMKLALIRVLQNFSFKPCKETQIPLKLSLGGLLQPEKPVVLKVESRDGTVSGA

`Cc1cccc(Cn2nc(I)c3c(NC(=O)c4csc5c(N)ncnc45)cccc32)n1` displayed a GI50 in the series with NFS-60 of 30 nM.
`Nc1ncnc2c(C(=O)Nc3cccc4c3c(Br)nn4Cc3cccc(Br)n3)csc12` came in with a concentration for 50% growth inhibition (GI50) in the series with NFS-60 of 243 nM.
On the same count and under the same terms, the value for `Nc1ncnc2c(C(=O)Nc3cccc4c3c(Br)nn4Cc3cccc(F)n3)csc12` was 233 nM; that for `Nc1ncnc2c(C(=O)Nc3cccc4c3c(Br)nn4Cc3ccncc3)csc12` was 135 nM; that for `CCc1nn(Cc2cccc(C)n2)c2cccc(NC(=O)c3csc4c(N)ncnc34)c12` was above 10000 nM.
In the series with NFS-60, `Cc1cccc(Cn2nc(Cl)c3c(NC(=O)c4csc5c(N)ncnc45)cccc32)n1` registered a concentration for 50% growth inhibition (GI50) of 8 nM. Besides, the remaining at 1 h in series [1] is 66%.
Take `COc1ccc(COc2ccc(Cc3cnc(N)nc3N)cc2OC)cc1` [GW632580X]: in the series on NFS-60, the concentration for 50% growth inhibition (GI50) worked out at 94 nM.
In the series with NFS-60, `Nc1ncnc2c(C(=O)Nc3cccc4c3c(Br)nn4Cc3cccnc3)csc12` yielded a GI50 of 77 nM. Besides, the half-maximal inhibitory concentration (IC50) at Cytochrome P450 1A2 was below 250 nM; on Cytochrome P450 2C9, 1380 nM; against Cytochrome P450 2C19, 2020 nM; against Cytochrome P450 2D6, above 20 µM; against Cytochrome P450 3A4 it was 310 nM.
For `C=Cc1nn(Cc2cccc(C)n2)c2cccc(NC(=O)c3csc4c(N)ncnc34)c12`, halving of growth in the series on NFS-60 (GI50) required 4460 nM.
`Cc1cccc(Cn2nc(Br)c3c(NC(=O)c4csc5c(N)ncnc45)cccc32)n1` showed a concentration for 50% growth inhibition (GI50) in the series on NFS-60 of 27.5 to 28 nM. The half-life in series [2] is 156 min; in [7] it was 234 min. Further, the results for the peak concentration (Cmax) in series [3] and in [8] were 2400 ng/mL and 1620 ng/mL, respectively. In addition, the AUC(0-t) at 7 h in [4] was 5760 ng·h/mL; in series [10], 6060 ng·h/mL. This compound also registered a Vd in [5] of 1.4 L/kg. Also, the clearance in [6] is 6.67 mL/min/kg. For the same compound, the time of peak concentration (Tmax) in [9] was determined as 1 h. Besides, the bioavailability in series [11] was 37%.
Regarding `C#CCn1nc(Br)c2c(NC(=O)c3csc4c(N)ncnc34)cccc21`, the GI50 with NFS-60 was above 10000 nM.
Compound `Nc1ncnc2c(C(=O)Nc3cccc4c3c(Br)nn4Cc3ccccn3)csc12` returned a GI50 in the series with NFS-60 of 2500 nM.
In the series with NFS-60, `Nc1ncnc2c(C(=O)Nc3cccc4c3c(Br)nn4CC3CCCCC3)csc12` displayed a GI50 of 254 nM.
`COc1cccc(Cn2nc(Br)c3c(NC(=O)c4csc5c(N)ncnc45)cccc32)n1`: the GI50 in the series with NFS-60 came to 34 nM.
Turning to `CCn1nc(Cn2nc(Br)c3c(NC(=O)c4csc5c(N)ncnc45)cccc32)cc1C(C)C`, the concentration for 50% growth inhibition (GI50) in the series with NFS-60 worked out at 62 nM.
`COc1ccc(Cn2nc(Br)c3c(NC(=O)c4csc5c(N)ncnc45)cccc32)cc1`: in the series with NFS-60, it took 2390 nM to inhibit growth by half (GI50).
Take `Nc1ncnc2c(C(=O)Nc3cccc4c3c(Br)nn4Cc3ccccc3)csc12`: the 50% growth inhibitory concentration (GI50) in the series on NFS-60 came out at 1000 nM.

Broadly, the GI50 is the concentration giving 50% growth inhibition. Read a high GI50 as lower sensitivity of the cells. One may read the IC50 as the concentration at which inhibition is half-maximal. In general, half-life refers to how long it takes for the measured level to halve. Read a low half-life as fast loss. One may read the Cmax as the maximum level reached in the sampled fluid or tissue. By AUC(0-t) is commonly meant the area under the concentration-time curve up to a stated or last time point. Low values mean low exposure, high ones high exposure. What is called Vd is the apparent volume that relates the amount in the body to the concentration in plasma or blood. One may read the clearance as the volume of plasma or blood freed of the substance per unit of time. Low readings indicate inefficient removal, high ones efficient removal. For orientation: Tmax means the time from dosing to the highest level. One may read the bioavailability as dose-corrected exposure relative to a reference, in per cent. Higher therefore signals much systemic uptake.
